Assay results published in article PMC2818593 (Cancer prevention research (Philadelphia, Pa.), 2010).
“And” between values parts separate entries of the source, which are not always exact repeats. Equal entries are not always repeated. Where two headings read alike, the source gives them in different places.

Key:
H4IIE cells = assay: GSH levels in H4IIE rat hepatoma cells; type: cell-based; conditions: 24 h
Procedure, shortened: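 H4IIE rat hepatoma cells grown in MEM with 10% heat-inactivated FBS, non-essential amino acids and 1 mM pyruvate at 37 °C, 5% CO2. 3 × 10^6 cells exposed 24 h to 10–160 µM test compound (DMSO 0.5% final as control), then lysed in pH 7.0 phosphate/EDTA. Total GSH measured by enzymatic recycling on 1 µg protein (Bradford), expressed as fold over control. Two-sided tests, p < 0.05.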

GSH = GSH level in rat tissues after dietary ILG; type: in vivo; conditions: 10.0 g/kg diet; liver, colon, mammary gland
[1] = system: carcinogen-treated mouse mammary organ culture; conditions: at 10 µg/mL; cited from earlier work
[2] = system: QR-1 activity in mouse Hepa 1c1c7 cells; conditions: cited from earlier work
[3] = system: glutathione S-transferase (GST); assay: GST activity in rat tissues after dietary ILG; type: in vivo; conditions: 10.0 g/kg diet; liver, colon, mammary gland
[4] = system: DMBA-induced mammary tumors; assay: DMBA-induced mammary carcinogenesis in rats; type: in vivo
[5] = system: quinone reductase-1 (QR-1); assay: QR-1 activity in rat tissues after dietary ILG; type: in vivo
[6] = Quantification of ILG in rat plasma and tissues by LC-MS-MS; type: in vivo
[7] = system: DMBA-induced mammary tumors; conditions: preliminary study, 5.0 g/kg diet, cited from earlier work
[8] = Metabolism of ILG in the rat; type: in vivo; conditions: rat plasma after administration of ILG

O=c1cc(-c2ccc(Br)cc2)oc2ccccc12 [4'-Bromoflavone, reference compound]
GSH levels (H4IIE cells; H4IIE cells, 10 µM, positive control): significant increase in GSH levels

O=C(/C=C/c1ccc(O)cc1)c1ccc(O)cc1O [ILG, 2′,4′,4-trihydroxychalcone]
GSH levels (GSH): significantly elevated only in the liver | inhibition in carcinogen-treated mouse mammary organ culture assay [1]: 76% | CD, induction of QR-1 activity [2]: 2 µM | GST activity [3]: significantly elevated only in the liver | tumor latency ([4]; 7.5 and 10 g/kg diet during the entire study): increased tumor latency | overall tumor incidence and multiplicity ([4]; 7.5 and 10 g/kg diet, after 84 days): increased the overall tumor incidence and multiplicity | body weight ([4]; between the different groups, 7.5 and 10 g/kg diet): no significant differences in body weight | QR-1 activity ([5]; colon, end of in vivo study): significantly elevated | QR-1 activity ([5]; liver or mammary gland tissues): no significant induction | Concentration of ILG in liver tissue ([6]; 7.50 g/kg diet + DMBA): 2.56 ± 0.96 µg/g tissue | Concentration of ILG in mammary tissue ([6]; 7.50 g/kg diet + DMBA): 0.044 ± 0.014 µg/g tissue | Concentration of ILG in plasma ([6]; 7.50 g/kg diet + DMBA): 57.81 ± 19.65 ng/mL and 57.8 ± 19.6 ng/mL | Concentration of ILG in liver tissue ([6]; 10.0 g/kg diet): 3.25 ± 1.38 µg/g tissue | Concentration of ILG in mammary tissue ([6]; 10.0 g/kg diet): 0.094 ± 0.043 µg/g tissue | Concentration of ILG in plasma ([6]; 10.0 g/kg diet): 142.2 ± 35.9 ng/mL | Concentration of ILG in liver tissue ([6]; 10.0 g/kg diet + DMBA): 4.71 ± 1.64 µg/g tissue | Concentration of ILG in mammary tissue ([6]; 10.0 g/kg diet + DMBA): 0.084 ± 0.040 µg/g tissue | Concentration of ILG in plasma ([6]; 10.0 g/kg diet + DMBA): 134.6 ± 47.2 ng/mL | dose giving significant increase of total GSH (H4IIE cells; rat hepatoma cells): ≥ 80 µM | incidence of mammary tumors ([7]; after 120 days): little effect on the incidence of mammary tumors | tumor latency ([7]; one week prior and one week after DMBA): increased tumor latency | adverse effects [7]: no adverse effects were detected

O=C(/C=C/c1ccc(O)cc1)c1ccc(O[C@@H]2O[C@H](C(=O)O)[C@@H](O)[C@H](O)[C@H]2O)cc1O [MG5, 4′-glucuronosylisoliquiritigenin]
relative abundance among the five glucuronides [8]: most abundant
